Measured values from PubChem BioAssay.
The source made the active and inactive calls.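 Rule for the calls, unless noted: active = viability at or under a set limit in both replicates, limit being median viability minus 3 SD (cut at about 48% in these data, passing the limit was not always enough); inconclusive = at or under the limit in just one replicate; inactive = at or above the limit in both replicates.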

How the values were obtained:
[1] = reducers of endogenous Her2 protein level, primary screen, SKBR3 breast tumor cells, AlphaScreen, ATP viability (AID 461;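 active = Her2 level under about 52% in both replicate screens, with viability over 70% of control, limit read from the data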;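 for Her2 level: lower value means less Her2 protein in the cells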;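 for viability: percent of carrier control wells set as 100% viability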); conditions: 18-24 h, measured here: SKBR3 viability, ATP luminescence, at 10 µM
[2] = molecular target: Receptor tyrosine-protein kinase erbB-2 (Homo sapiens) (UniProt P04626); assay: as above; conditions: 18-24 h, at 10 µM, stronger effect = lower value
Receptor tyrosine-protein kinase erbB-2 (Homo sapiens), sequence (P04626 whole entry, looked up): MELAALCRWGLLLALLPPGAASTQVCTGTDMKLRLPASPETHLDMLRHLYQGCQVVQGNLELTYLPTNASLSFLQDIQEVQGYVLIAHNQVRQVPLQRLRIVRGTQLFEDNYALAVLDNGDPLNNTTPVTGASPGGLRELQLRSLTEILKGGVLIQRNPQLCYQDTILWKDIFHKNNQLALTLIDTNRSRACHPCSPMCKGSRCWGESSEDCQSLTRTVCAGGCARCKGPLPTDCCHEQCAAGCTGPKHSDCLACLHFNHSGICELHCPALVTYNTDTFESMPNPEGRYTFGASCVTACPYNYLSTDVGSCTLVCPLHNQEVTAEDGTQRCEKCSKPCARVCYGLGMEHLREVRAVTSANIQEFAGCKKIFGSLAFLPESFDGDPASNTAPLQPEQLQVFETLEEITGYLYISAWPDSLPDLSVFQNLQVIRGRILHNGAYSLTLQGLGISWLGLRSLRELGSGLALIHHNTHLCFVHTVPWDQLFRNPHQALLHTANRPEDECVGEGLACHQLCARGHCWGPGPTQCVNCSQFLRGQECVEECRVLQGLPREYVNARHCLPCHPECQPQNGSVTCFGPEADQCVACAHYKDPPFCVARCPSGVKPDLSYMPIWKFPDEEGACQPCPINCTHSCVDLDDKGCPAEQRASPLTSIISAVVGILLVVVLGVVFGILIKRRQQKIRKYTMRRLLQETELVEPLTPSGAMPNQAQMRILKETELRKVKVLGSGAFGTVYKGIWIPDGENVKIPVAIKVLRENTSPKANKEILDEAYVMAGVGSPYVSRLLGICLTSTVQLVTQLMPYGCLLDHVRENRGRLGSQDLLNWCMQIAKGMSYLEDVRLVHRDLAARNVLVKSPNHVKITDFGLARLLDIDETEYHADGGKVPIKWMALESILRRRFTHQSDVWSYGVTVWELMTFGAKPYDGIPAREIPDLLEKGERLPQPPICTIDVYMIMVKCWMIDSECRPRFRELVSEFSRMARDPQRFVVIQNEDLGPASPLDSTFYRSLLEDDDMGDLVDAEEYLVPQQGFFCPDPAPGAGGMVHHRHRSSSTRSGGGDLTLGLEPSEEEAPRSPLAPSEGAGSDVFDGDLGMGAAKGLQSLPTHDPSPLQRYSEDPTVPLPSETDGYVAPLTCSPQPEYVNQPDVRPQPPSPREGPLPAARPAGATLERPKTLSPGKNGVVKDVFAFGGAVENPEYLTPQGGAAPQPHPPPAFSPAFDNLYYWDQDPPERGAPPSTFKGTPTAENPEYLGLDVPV

[3] = SK-BR-3 cell growth inhibitors, pilot screen, 24 h, human (AID 572;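 active = viability at or below 10% of carrier control in both of two separate runs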;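 note: compound exposure lasted between 18 and 24 h rather than exactly 24 h; 100% = carrier-treated control wells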); conditions: SK-BR-3 viability, CellTiter-Glo luminescence, at 10 µM, stronger effect = lower value
[4] = HUVEC growth inhibition – cell-based, human, primary screen (AID 575;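 active = viability at or below 30% in both replicate assays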;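 note: 100% = median of untreated cell wells with 0.1% DMSO on each plate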); conditions: HUVEC proliferation, CellTiter-Glo luminescence, 72 h; at 10 µM; stronger effect = lower value
In short: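 Assay system: primary human umbilical vein endothelial cells / Buffer or medium: endothelial basal medium with 2% FBS plus growth supplements / Compound dosing: one dose, 10 µM final, 0.1% DMSO / Timing: 72 h treatment at 37 °C / Signal: CTG luminescence / Benchmarks: 32 DMSO-only cell-control wells (high), 32 MePR drug-control wells (low) per plate / Plate: collagen-coated 384-well format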

[5] = growth inhibitors of H69AR lung tumor, primary screen, human, duplicate replicates (AID 580); conditions: H69AR lung tumor cells viability, ATP luminescence, 72 h; at 10 µM; stronger effect = lower value;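 note: 100% = mean luminescence of untreated wells and 0% = no signal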
[6] = reversal of MRP1-mediated doxorubicin resistance, pilot screen, H69AR cells, doxorubicin co-treatment (AID 601;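 active = viability loss from added drug above about 55%, and viability with drug at most 40%, in both replicates, limit read from the data, passing the limit was not always enough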); conditions: CellTiter-Glo, 72 h, at 10 µM; for differential viability (reversal): stronger effect = higher value
[7] = 384-well plate pilot, post-Golgi transport modulator project, inhibition of yeast transport mutant growth (AID 636; in the data active = inhibition above about 31%); conditions: absorbance 615 nm, about 18 h, stronger effect = higher value
[8] = growth suppression of yeast trafficking mutant, preliminary HTS, modulators of trafficking downstream of Golgi apparatus project, 1536-format plate, OD 615 nm (AID 637; in the data active = inhibition above about 30%); conditions: yeast transport mutant growth, absorbance 615 nm, 18 h; stronger effect = higher value
[9] = H69AR cells + 2 uM doxorubicin, measured here: viability with 2 uM doxorubicin, stronger effect = lower value
[10] = H69AR cells, compound alone cytotoxicity

SMILES: COCC(=O)Nc1sc2c(c1C(=O)OC)C(C(=O)OC)CC2 (stereo not given)
- viability [1]: 75.5%
- Her2 level [2]: 108% (inactive)
- viability [3]: 75.5% (inactive)
- viability [4]: 84.6% (inactive)
- viability [5]: 101% (inactive)
- differential viability (reversal) ([6]; H69AR cells + 2 uM doxorubicin): 12.5% (inactive)
- viability [6, 9]: 88.6%
- viability [6, 10]: 101%
- inhibition [7]: 3.16% (inactive)
- inhibition [8]: 11.4% (inactive)

SMILES: O=C(O)c1cc2nc(-c3ccc(F)cc3)cc(C(F)(F)F)n2n1
- viability [1]: 94%
- Her2 level [2]: 118% (inactive)
- viability [3]: 94% (inactive)
- viability [4]: 82% (inactive)
- viability [5]: 93.2% (inactive)
- differential viability (reversal) ([6]; H69AR cells + 2 uM doxorubicin): 4% (inactive)
- viability [6, 9]: 89.2%
- viability [6, 10]: 93.2%
- inhibition [7]: -2.24% (inactive)
- inhibition [8]: -1% (inactive)

SMILES: N#CC1=C(N)SC(N)=C(C#N)C1c1ccc(C(F)(F)F)cc1
- viability [1]: 90%
- Her2 level [2]: 104% (inactive)
- viability [3]: 90% (inactive)
- viability [4]: 56.3% (inactive)
- viability [5]: 84.3% (inactive)
- differential viability (reversal) ([6]; H69AR cells + 2 uM doxorubicin): -4.95% (inactive)
- viability [6, 9]: 89.3%
- viability [6, 10]: 84.3%
- inhibition [7]: 5.58% (inactive)
- inhibition [8]: 0.82% (inactive)

SMILES: CCCCNS(=O)(=O)c1ccc(OC)c2ncccc12
- viability [1]: 102%
- Her2 level [2]: 108% (inactive)
- viability [3]: 102% (inactive)
- viability [4]: 102% (inactive)
- viability [5]: 90% (inactive)
- differential viability (reversal) ([6]; H69AR cells + 2 uM doxorubicin): 0.295% (inactive)
- viability [6, 9]: 89.7%
- viability [6, 10]: 90%
- inhibition [7]: -4.32% (inactive)
- inhibition [8]: -3.33% (inactive)

SMILES: CCOc1cc(C2c3c(n[nH]c3C)C(=O)N2c2ccc(Br)cc2)ccc1O (stereo not given)
- viability [1]: 102%
- Her2 level [2]: 71.5% (inactive)
- viability [3]: 102% (inactive)
- viability [4]: 53.1% (inactive)
- viability [5]: 72.9% (inactive)
- differential viability (reversal) ([6]; H69AR cells + 2 uM doxorubicin): 9.98% (inactive)
- viability [6, 9]: 62.9%
- viability [6, 10]: 72.9%
- inhibition [7]: -4.27% (inactive)
- inhibition [8]: 3.44% (inactive)

SMILES: Cc1cc(C)cc(NC(=O)N2CCC(c3nc4ccccc4o3)CC2)c1
- viability [1]: 90.5%
- Her2 level [2]: 99% (inactive)
- viability [3]: 90.5% (inactive)
- viability [4]: 88.9% (inactive)
- viability [5]: 94.9% (inactive)
- differential viability (reversal) ([6]; H69AR cells + 2 uM doxorubicin): 1.69% (inactive)
- viability [6, 9]: 93.2%
- viability [6, 10]: 94.9%
- inhibition [7]: -4.8% (inactive)
- inhibition [8]: 1.8% (inactive)

SMILES: Cc1c(NC(=O)CSc2nnc3sc4ccccc4n23)c(=O)n(-c2ccccc2)n1C
- viability [1]: 94%
- Her2 level [2]: 92.5% (inactive)
- viability [3]: 94% (inactive)
- viability [4]: 106% (inactive)
- viability [5]: 90.4% (inactive)
- differential viability (reversal) ([6]; H69AR cells + 2 uM doxorubicin): 0.76% (inactive)
- viability [6, 9]: 89.6%
- viability [6, 10]: 90.4%
- inhibition [7]: 0.65% (inactive)
- inhibition [8]: -2.79% (inactive)

SMILES: COC(=O)c1ccccc1NC(=O)C1CC(=O)N(c2ccccc2)C1 (stereo not given)
- viability [1]: 122%
- Her2 level [2]: 96% (inactive)
- viability [3]: 122% (inactive)
- viability [4]: 114% (inactive)
- viability [5]: 102% (inactive)
- differential viability (reversal) ([6]; H69AR cells + 2 uM doxorubicin): 20.8% (inactive)
- viability [6, 9]: 80.9%
- viability [6, 10]: 102%
- inhibition [7]: -6.27% (inactive)
- inhibition [8]: 6.77% (inactive)

SMILES: COc1ccc(C2C(C#N)=C(N)OC3=C2C(=O)CC(C)C3)c(OC)c1OC (stereo not given)
- viability [1]: 102%
- Her2 level [2]: 134% (inactive)
- viability [3]: 102% (inactive)
- viability [4]: 101% (inactive)
- viability [5]: 100% (inactive)
- differential viability (reversal) ([6]; H69AR cells + 2 uM doxorubicin): 3.42% (inactive)
- viability [6, 9]: 96.6%
- viability [6, 10]: 100%
- inhibition [7]: 2.86% (inactive)
- inhibition [8]: -4.83% (inactive)

SMILES: COc1ccc(OC)c(C(=O)COC(=O)c2cc(C)oc2C)c1
- viability [1]: 112%
- Her2 level [2]: 71% (inactive)
- viability [3]: 112% (inactive)
- viability [4]: 62.9% (inactive)
- viability [5]: 92.7% (inactive)
- differential viability (reversal) ([6]; H69AR cells + 2 uM doxorubicin): 4.87% (inactive)
- viability [6, 9]: 87.9%
- viability [6, 10]: 92.7%
- inhibition [7]: -7.33% (inactive)
- inhibition [8]: -4.92% (inactive)

SMILES: O=C(Cn1c(=O)[nH]n(-c2ccccc2)c1=O)N1CCCc2ccccc21
- viability [1]: 116%
- Her2 level [2]: 96% (inactive)
- viability [3]: 116% (inactive)
- viability [4]: 82.1% (inactive)
- viability [5]: 93.7% (inactive)
- differential viability (reversal) ([6]; H69AR cells + 2 uM doxorubicin): 8.74% (inactive)
- viability [6, 9]: 85%
- viability [6, 10]: 93.7%
- inhibition [7]: -5.73% (inactive)
- inhibition [8]: -4.92% (inactive)

SMILES: O=C(OCc1nnc(-c2ccc(Cl)cc2)o1)c1ccc(=O)n(Cc2ccccc2)n1
- viability [1]: 84.5%
- Her2 level [2]: 84.5% (inactive)
- viability [3]: 84.5% (inactive)
- viability [4]: 102% (inactive)
- viability [5]: 95.1% (inactive)
- differential viability (reversal) ([6]; H69AR cells + 2 uM doxorubicin): 13.1% (inactive)
- viability [6, 9]: 82.1%
- viability [6, 10]: 95.1%
- inhibition [7]: -4.81% (inactive)
- inhibition [8]: -9% (inactive)

SMILES: Cc1oc2cc(O)ccc2c(=O)c1-c1cnn(-c2ccccc2)c1
- viability [1]: 93.5%
- Her2 level [2]: 90% (inactive)
- viability [3]: 93.5% (inactive)
- viability [4]: 85% (inactive)
- viability [5]: 96.5% (inactive)
- differential viability (reversal) ([6]; H69AR cells + 2 uM doxorubicin): -1.5% (inactive)
- viability [6, 9]: 98%
- viability [6, 10]: 96.5%
- inhibition [7]: -5.13% (inactive)
- inhibition [8]: 13.3% (inactive)

SMILES: CSc1nnc2n(CCc3ccccc3)c(=O)c3c4c(sc3n12)CCCC4
- viability [1]: 104%
- Her2 level [2]: 94% (inactive)
- viability [3]: 104% (inactive)
- viability [4]: 96.3% (inactive)
- viability [5]: 102% (inactive)
- differential viability (reversal) ([6]; H69AR cells + 2 uM doxorubicin): 25.7% (inactive)
- viability [6, 9]: 76%
- viability [6, 10]: 102%
- inhibition [7]: -1.45% (inactive)
- inhibition [8]: 0.16% (inactive)

SMILES: CCS(=O)(=O)N1CCCC(c2nc(-c3cccc(OC)c3)no2)C1 (stereo not given)
- viability [1]: 100%
- Her2 level [2]: 110% (inactive)
- viability [3]: 100% (inactive)
- viability [4]: 96.7% (inactive)
- viability [5]: 92.7% (inactive)
- differential viability (reversal) ([6]; H69AR cells + 2 uM doxorubicin): 0.525% (inactive)
- viability [6, 9]: 92.2%
- viability [6, 10]: 92.7%
- inhibition [7]: -3.84% (inactive)
- inhibition [8]: -2.7% (inactive)
